Converted amounts (≈) assume the structure as drawn.
Assays:
NCI-H446 = assay: Cytotoxicity against human NCI-H446 cells by tetrazolium salt based quantitative colorimetric assay; format: functional, cell-based
[1] = Cytotoxicity against human L02 cells by tetrazolium salt based quantitative colorimetric assay; format: functional, cell-based
MCF7 = assay: Cytotoxicity against human MCF7 cells by tetrazolium salt based quantitative colorimetric assay; format: functional, cell-based
[2] = Cytotoxicity against human SGC7901 cells by tetrazolium salt based quantitative colorimetric assay; format: functional, cell-based; conditions: SGC-7901
DU-145 = assay: Cytotoxicity against human DU145 cells by tetrazolium salt based quantitative colorimetric assay; format: functional, cell-based
[3] = Cytotoxicity against mouse LM3 cells by tetrazolium salt based quantitative colorimetric assay; format: functional, cell-based
SW1990 = assay: Cytotoxicity against human SW1990 cells by tetrazolium salt based quantitative colorimetric assay; format: functional, cell-based
HepG2 = assay: Cytotoxicity against human HepG2 cells by tetrazolium salt based quantitative colorimetric assay; format: functional, cell-based
HeLa = assay: Cytotoxicity against human HeLa cells by tetrazolium salt based quantitative colorimetric assay; format: functional, cell-based
[4] = Cytotoxicity against human HuH7 cells by tetrazolium salt based quantitative colorimetric assay; format: functional, cell-based; conditions: Huh-7
Staphylococcus aureus = assay: Antimicrobial activity against Staphylococcus aureus EMBLC-2 by XTT assay; format: functional
Procedure, shortened: (§1)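 Bacterial panel of two human-pathogenic and seven aquacultural strains, run by a previously described method. Chloramphenicol served as the positive control against bacteria.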

U-251 = assay: Cytotoxicity against human U251 cells by tetrazolium salt based quantitative colorimetric assay; format: functional, cell-based
A549 = assay: Cytotoxicity against human A549 cells by tetrazolium salt based quantitative colorimetric assay; format: functional, cell-based
SW480 = assay: Cytotoxicity against human SW480 cells by tetrazolium salt based quantitative colorimetric assay; format: functional, cell-based
Aeromonas hydrophila = assay: Antimicrobial activity against Aeromonas hydrophila QDIO-1 by XTT assay; format: functional; procedure, shortened: as §1
Gaeumannomyces graminis = assay: Antimicrobial activity against Gaeumannomyces graminis QDAU-3 by XTT assay; format: functional
Procedure, shortened: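 Plant-pathogenic fungus strain QDAU-3 was obtained from Qingdao Agricultural University and tested by a previously described method. Amphotericin B was the positive control against fungi.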

Vibrio harveyi = assay: Antimicrobial activity against Vibrio harveyi QDIO-7 by XTT assay; format: functional; procedure, shortened: as §1
Artemia salina = assay: Cytotoxicity in brine shrimp; format: functional; conditions: read-out: LD50 (the source's name)
Vibrio parahaemolyticus = assay: Antimicrobial activity against Vibrio parahaemolyticus QDIO-8 by XTT assay; format: functional; procedure, shortened: as §1

| Compound | IC50 (NCI-H446) [µM] | IC50 [1] [µM] | IC50 (MCF7) [µM] | IC50 [2] [µM] | IC50 (DU-145) [µM] | IC50 [3] [µM] | IC50 (SW1990) [µM] | IC50 (HepG2) [µM] | IC50 (HeLa) [µM] | IC50 [4] [µM] | MIC (Staphylococcus aureus) [µg/mL] | IC50 (U-251) [µM] | IC50 (A549) [µM] | IC50 (SW480) [µM] | MIC (Aeromonas hydrophila) [µg/mL] | MIC (Gaeumannomyces graminis) [µg/mL] | MIC (Vibrio harveyi) [µg/mL] | LC50 (Artemia salina) [µM] | MIC (Vibrio parahaemolyticus) [µg/mL] |
| --- | --- | --- | --- | --- | --- | --- | --- | --- | --- | --- | --- | --- | --- | --- | --- | --- | --- | --- | --- |
| COc1ccc([C@@H]2SS[C@@]34C[C@]5(O)[C@H](O)C=C[C@@H](O)[C@@H]5ON3C(=O)[C@@H]2N(C)C4=O)c(O)c1OC | > 10 | > 10 | > 10 | > 10 | > 10 | > 10 | > 10 | > 10 | > 10 | > 10 | 64 (≈ 125 µM) | > 10 | > 10 | > 10 | – | – | – | – | – |
| C=C(C)[C@H]1[C@H](OC(C)=O)C[C@H](C)[C@@]12CC=C(C)[C@@H](O)C2 | > 10 | > 10 | > 10 | > 10 | > 10 | > 10 | > 10 | > 10 | > 10 | > 10 | – | > 10 | > 10 | > 10 | – | – | – | – | – |
| COc1ccc([C@@H]2SS[C@@]34C[C@]5(O)[C@H](Cl)C=C[C@@H](O)[C@@H]5ON3C(=O)[C@@H]2N(C)C4=O)c(O)c1OC | > 10 | > 10 | > 10 | > 10 | > 10 | > 10 | > 10 | > 10 | > 10 | > 10 | 8 (≈ 15.1 µM) | > 10 | > 10 | > 10 | 8 (≈ 15.1 µM) | 16 (≈ 30.1 µM) | 32 (≈ 60.3 µM) | 4.8 | 8 (≈ 15.1 µM) |
| C=C(C)[C@H]1[C@H](OC(C)=O)C[C@H](C)[C@@]12CC=C(CO)[C@@H](O)C2 | 5 | > 10 | > 10 | > 10 | > 10 | > 10 | > 10 | > 10 | > 10 | > 10 | – | > 10 | > 10 | > 10 | – | – | – | – | – |
| COc1cc2c(c(OC)c1OC)-c1ccc(OC)c(=O)cc1[C@@H](NC(C)=O)CC2 [COLCHICINE] | – | – | – | – | – | – | – | – | – | – | – | – | – | – | – | – | – | 8.1 | – |

Source: ChEMBL document CHEMBL3580658, “Bisthiodiketopiperazines and Acorane Sesquiterpenes Produced by the Marine-Derived Fungus Penicillium adametzioides AS-53 on Different Culture Media” (J Nat Prod, 2015)
